# Assay outcomes (PubChem BioAssay)
# A selection: hits, their analogues and other compounds. The true share with any hit is near 2.2%.
# E-sel TNF inh: TNF alpha driven E-selectin expression inhibition | HUVEC TNFa-induced E-selectin immunofluorescence, high content | inhibition, % at 2 µM | 0.71% of 120,000 active | AID 1246;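 active = inhibition above the batch mean plus 3 SD, and confirmed as a hit on visual image review, cut at about 43% in these data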;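 also: 0% = TNF-stimulated DMSO wells and 100% = unstimulated control wells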
# PLK1 kinase inh: PLK1 (human) kinase inhibition; P53350; recombinant PLK1 kinase, TR-FRET peptide phosphorylation; inhibition, % at 10 µM; 0.53% of 97,000 active; AID 619;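 active = inhibition of 50% or more in the single-concentration screen; inactive = inhibition below 50%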;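 also: 0% = DMSO max control and 100% = H-89 dihydrochloride min control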
# Rev-RRE block: disrupts HIV-1 Rev binding to RRE RNA. P05866. Rev peptide-RRE RNA binding, FRET. inhibition, % at 8 µM. 0.79% of 97,000 active. AID 704;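 active = inhibition above the screen-wide mean plus 3 SD, cut at about 35% in these data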;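 also: 0% = median DMSO wells and 100% = median Neomycin B control wells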
#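 Test system – labelled RRE RNA duplex and labelled Rev peptide · Signal – fluorescein-to-Cy5 FRET, 480 nm excitation · Evaluation – % inhibition of FRET ratio versus controls · Benchmarks – DMSO low control, neomycin B high control · Incubation – 5 min RNA-compound premix plus 15 min binding step, 25 °C · Medium – HEPES pH 7.5 salt buffer with EDTA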
# FAK blocker: FAK (human) kinase inhibition. Q05397. biochemical FAK kinase activity assay. inhibition, %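 (tested at 7 µM)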. 0.84% of 97,000 active; in the data active = inhibition above about 19%;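 also: 0% = DMSO and 100% = reference compound high control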
# Plk1 PBD FP: inhibitors of human Plk1 polo box domain binding; Plk1 PBD phosphopeptide binding, fluorescence polarization; inhibition, %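 (tested at about 20 µM)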; 0.13% of 97,000 active; AID 693; in the data active = inhibition above about 34%, passing the limit was not always enough
# F-actin modifier: modifiers of cytoskeleton assembly | HUVEC TNFa F-actin phalloidin imaging, high content | inhibition, % at 2 µM | 0.18% of 91,000 active | AID 836;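 active = inhibition above the batch mean plus 3 SD and confirmed as a hit by visual image inspection, cut at about 30% in these data, passing the limit was not always enough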
# The depositor's hits bear a star; . = no result shown; [ ] = another dose, or the depositor's remark.
SMILES,E-sel TNF inh,PLK1 kinase inh,Rev-RRE block,FAK blocker,Plk1 PBD FP,F-actin modifier
CC(C)(C)c1nc2ccccc2c2nnc(SCC(=O)Nc3nccs3)n12,-70.3,-9.6,-4.8,7.8,-9.6,-6.7
COc1ccc(O)c(C(=O)c2cc(C#N)c(=O)n(-c3c(C)n(C)n(-c4ccccc4)c3=O)c2)c1,-0.3,-7.9,91.8*[fluorescence artefact?],-3.3,-132.9,-9.9
CN(C)c1ccc(N=Cc2nc(-c3ccccc3)oc2O)cc1,13.2,-7.6,68.8*[fluorescence artefact?],-3.9,-36.3,-6.2
O=C(CCc1nc2ccccc2c(=O)[nH]1)N1CCN(C/C=C/c2ccccc2)CC1,.,-5.6,6.3,-1.2,10.4,-25.7
CCN(CC)c1ccc(/C=C/c2nc3ccccc3s2)cc1,13.5,-5.9,123.0*[fluorescence artefact?],-5.4,-159.3,-2.0
O=C(/C=C/c1cccs1)N1CCN(Cc2ccc3c(c2)OCO3)CC1,-3.6,.,.,.,.,.
Cc1ccc(S(=O)(=O)N2CCC(=O)N(C(COCc3cccc(C(F)(F)F)c3)C(C)C)CC2)cc1 (stereo unspecified),-1.2,.,.,.,.,.
CCOC(=O)C(CC)n1nc(C)n2c(cc3sccc32)c1=O (stereo unspecified),45.8*,.,.,.,.,.
COC(=O)c1ccc(COc2ccccc2/C=C(\C#N)C(=O)Nc2c(C)cccc2C)cc1,14.3,.,.,.,.,.
CCn1nnnc1-c1ccc(OC)c(S(=O)(=O)NCc2ccccc2)c1,87.8*,-7.4,2.7,-0.9,-14.2,26.3
O=S(=O)(Nc1cccc2ncccc12)c1cccs1,-51.4,.,.,.,.,.
COc1ccc(S(=O)(=O)Cc2ccc(C(=O)N3CCN(c4ccccn4)CC3)o2)cc1,.,65.8*,3.8,6.6,-15.0,.
O=S(=O)([N-]c1nc2ccccc2nc1-[n+]1ccc(-c2ccncc2)cc1)c1ccccc1,-38.7,.,.,.,.,.
CC1=Nc2ccccc2/C1=C/c1c(N)n2c(S(=O)(=O)CC(C)C)nsc2nc1=O,95.9*,.,.,.,.,.
NC(=O)CSc1nnc(-c2cccs2)n1-c1ccccc1,16.2,-12.3,4.2,0.4,2.0,2.6
C=CCOc1cccc(C2C(C(=O)c3ccco3)=C(O)C(=O)N2CCN(CC)CC)c1 (stereo unspecified),-5.2,52.5*,2.2,0.1,-0.7,-8.6
COC(=O)c1cc(S(=O)(=O)N2CCOCC2)c(N2CCOCC2)cc1N1CCOCC1,56.1*,.,.,.,.,.
CN1CCN(S(=O)(=O)c2ccc(NC(=O)c3ccc(F)cc3)cc2)CC1,100.0*,-16.4,4.3,-2.2,-18.4,4.3
CCOC(=O)Cn1c(=O)oc2cc(S(=O)(=O)N3CCN(C(=O)c4ccco4)CC3)ccc21,-10.3,.,.,.,.,.
Cc1oc2c(c1C(=O)c1ccc(Cl)cc1)C(=O)C(=O)c1ccccc1-2,-26.1,-9.7,7.8,15.9,25.5,-2.1
CN1c2ccccc2C(C)(C)C12C=Cc1cc(O)ccc1O2 (stereo unspecified),.,0.5,14.0,-0.3,8.5,13.0
O=C1NC(c2ccco2)Nc2sc3c(c21)CCN(Cc1ccccc1)C3 (stereo unspecified),11.1,5.6,70.3*,0.9,-5.7,-12.2
N#Cc1cc2c(N)c(C(=O)Nc3ccccc3)sc2nc1N,.,-3.2,2.8,-1.7,-10.5,-13.3
Cc1ccc(N2C(=O)[C@@H]3C(C(=O)CCN4C(=O)c5ccccc5C4=O)=NN[C@@H]3C2=O)cc1,65.4*,.,.,.,.,.
CSc1nsc(/C=C/Nc2ccc(C)cc2)c1C#N,5.1,-0.5,57.6*,-1.4,-89.8,2.4
SMILES,E-sel TNF inh,PLK1 kinase inh,Rev-RRE block,FAK blocker,Plk1 PBD FP,F-actin modifier
COCCn1c(CN2CCN(C)CC2)nc2c1c(=O)n(C)c(=O)n2C,.,66.0*,0.0,2.8,-23.0,.
CCN1CC2=C(OC(N)=C(C#N)C2c2cccs2)/C(=C/c2cccs2)C1 (stereo unspecified),12.0,-8.8,42.1*,7.4,1.2,5.9
CCOc1cc(-c2ccc(N)c(OCC)c2)ccc1N,3.5,-7.5,84.2*,-0.4,-4.8,-0.6
COc1ccc(/C=C/C=C2\NC(=S)NC2=O)cc1,-0.3,.,.,.,.,.
CCOC(=O)c1c(NC(=O)CSc2nnc(-c3ccccc3)n2CC)sc(C(C)=O)c1C,99.7*,-8.0,5.6,-2.0,-5.8,18.8
Cc1sc2nc3ccc(NCc4ccco4)nn3c(=O)c2c1C,-32.8,-11.4,18.0,11.1,-6.3,-9.0
CCOC(=O)N1CCc2c(sc3c2c(=O)n(Cc2ccccc2)c(=O)n3Cc2ccccc2F)C1,-16.3,.,.,.,.,.
CC(NC(=O)c1ccc(C23CC4CC(CC(C4)C2)C3)cc1)C(=O)O (stereo unspecified),-23.5,.,.,.,.,.
Cc1cc(C)nc(N2CCCC(C(=O)NCc3ccccc3F)C2)n1 (stereo unspecified),5.0,.,.,.,.,.
CC(C)C(O)(C#CCN1CCCCCC1)c1ccccc1 (stereo unspecified),-18.5,.,.,.,.,.
O=c1cc(O)n(-c2ccc(F)cc2)c(=S)[nH]1,71.1*,5.7,8.6,-0.4,11.9,2.6
COc1ccc(S(=O)(=O)Nc2cccc(S(=O)(=O)N3CCCCCC3)c2)cc1,71.3*,.,.,.,.,.
O=c1cc(C(Cl)(Cl)Cl)oc2c1ccc1ccccc12,12.1,-1.0,8.2,2.2,-6.7,-9.6
COc1cccc(C2C3CN(C)CC=C3C(C#N)=C(N)C2(C#N)C#N)c1OC (stereo unspecified),-9.5,-12.8,84.5*[fluorescence artefact?],0.8,21.2,5.1
CN1CC=C2C(C#N)=C(N)C(C#N)(C#N)[C@H](c3cccs3)[C@H]2C1,-28.4,1.8,58.0*,0.7,-8.4,3.0
Cc1ccc2nc(-c3ccc(NC(=O)C(C)N4C(=O)c5ccccc5C4=O)cc3)sc2c1 (stereo unspecified),-19.9,.,.,.,.,.
c1ccc(CCCNc2ncnc3nc[nH]c23)cc1,-11.1,.,.,.,.,.
CNC(=O)COC(=O)c1cc(-c2ccccc2)nn1-c1ccccc1,0.5,.,.,.,.,.
O=C(NCc1ccco1)c1ccccc1NS(=O)(=O)c1ccc(Br)s1,7.5,-9.2,-2.6,-3.4,-4.0,-2.2
CCOC(=O)c1cc2c(ccn2C)n1Cc1ccccc1C,37.7,-2.7,0.9,3.4,15.2,62.6*
COc1ccc2cc(CCNC(=O)C(C)C)c(=O)[nH]c2c1,96.1*,.,.,.,.,.
Clc1ccc(Nc2ccc(-n3ccnc3)nn2)cc1Cl,65.0*,6.8,6.4,1.9,4.2,4.9
O=C(CCCOc1ccc(Cl)cc1Cl)Nc1ccncc1,-7.4,53.7*,12.4,-0.8,-5.0,4.0
CCOC(=O)Cc1c(C)nc2c(-c3ccccc3)c[nH]n2c1=O,95.8*,.,.,.,.,.
Cc1ccc(S(=O)(=O)NC(C(=O)Oc2ccc3ccc(=O)oc3c2)c2ccccc2)cc1 (stereo unspecified),20.4,.,.,.,.,.
SMILES,E-sel TNF inh,PLK1 kinase inh,Rev-RRE block,FAK blocker,Plk1 PBD FP,F-actin modifier
O=S(=O)(C/C(=C/CO)S(=O)(=O)c1ccccc1)c1ccccc1,100.0*,-8.1,7.6,8.8,2.9,-1.5
Cc1ccc(-c2nc(CS(=O)CC(=O)NCCN3CCOCC3)c(C)o2)cc1 (stereo unspecified),.,59.1*,-0.1,-2.6,-16.4,.
CCOc1ccc(-c2nc(C#N)c(NCc3ccco3)o2)cc1,-13.8,.,.,.,.,.
COc1ccc(/C(O)=C2/C(=O)C(=O)N(Cc3cccnc3)C2c2ccncc2)cc1F (stereo unspecified),70.0*,-13.8,0.7,8.6,6.0,-10.6
CN(C(=O)Nc1cnc2ccccc2c1)c1ccccc1,10.1,.,.,.,.,.
COc1ccc(CNC(=O)C(C)N(Cc2ccco2)C(=O)c2snc(C(N)=O)c2N)cc1 (stereo unspecified),22.0,-9.5,5.3,10.6,-27.8,-5.4
O=C(NC(NC(=S)Nc1ccccc1)C(Cl)(Cl)Cl)c1cccc(Cl)c1 (stereo unspecified),-23.5,-11.1,7.8,16.9,8.6,-16.3
Cc1nc(NC(=O)c2oc3ccccc3c2C)sc1C(=O)N(C)C,96.0*,-19.6,3.8,-0.6,-14.3,-12.1
